System: MS2 coat protein
Test: apparent Kd, MS2 coat protein; higher = weaker binding; RNA-MaP array; FMN 200 µM where present
How it was run: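 Designs on Illumina sequencing-chip clusters, transcribed by stalled E. coli RNA polymerase, were exposed to SNAP-549-labelled MS2 coat protein in doubling steps from 0.7 or 1.5 nM up to 3 µM, without and then with constant ligand. The buffer held 100 mM Tris-HCl pH 7.5, 80 mM KCl, 4 mM MgCl2, BSA, DTT, yeast tRNA and Tween-20. Apparent Kd values are medians of filtered per-cluster binding-curve fits to green signal normalised to red-channel RNA signal and control-cluster median Fmax.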

[1] = designed as: ON switch for flavin mononucleotide, no ligand
[2] = ligand present: flavin mononucleotide, designed as: ON switch for flavin mononucleotide
[3] = designed as: OFF switch for flavin mononucleotide, no ligand
[4] = ligand present: flavin mononucleotide, designed as: OFF switch for flavin mononucleotide

GGGUACAUUGGAGGAUAUCAUGUAAAUACAUGAGGAUCACCCAUGUCGAUGGAGACAUCGGAGAUUGAGAAGGCCGAUGUACCG
apparent Kd [1]: 183 nM
apparent Kd [2]: 9.08 nM

UUAAUAAAGUAAGGAUAUACAUGAGGAUCUCUCGUAGAAGGUACUAUACAUGAGGAUCACCCAUGUGCCGGUCCGUAGACUGGA
apparent Kd [1]: 387 nM
apparent Kd [2]: 796 nM

GCACGAGACUAAGGAUAUGAUGUACCUAUAUGUGACAUGAGGAUCACCCAUGUGGUAAGUAUGAUUCAGAAGGUAGAGACGUGC
apparent Kd [1]: 28.2 nM
apparent Kd [2]: 20.6 nM

CGAGAUACGCUCGACCGAAAGGUACAUGAGGAUCACCCAUGUAGAAGGCGAUCCGCAACUCGGAUUGAGGAUAUAUACUACACA
apparent Kd [3]: 31.8 nM
apparent Kd [4]: 24.4 nM

AGUGAUUGCUGUGUCAGUUCACAUGAGGAUCACCCAUGUAGCUAGGAUAUCCGCAGUUACUGCUAGGAGAAGGAGCAAGGUGGC
apparent Kd [3]: 8.6 nM
apparent Kd [4]: 12.1 nM

UUGAGGUGUCAAGGAUAUGCUACCGUUUCGGUAGCAGAAGGUGAUCACAUGAGGAUCACCCAUGUAUGCAUGCGUGAGCGUGCU
apparent Kd [1]: 45.6 nM
apparent Kd [2]: 285 nM

GUCGUGCGGCUUUGCUGUACGAGUACAUGAGGAUCACCCAUGUAGGAUAUGGUUCGCUUUGCGUGCCAGAAGGGCGUGCGUUGU
apparent Kd [3]: 28.7 nM
apparent Kd [4]: 28.1 nM

UGUUUUCGAGGAUAUACAUGAGGAUCACCCAUGUGGAUUCACACUGACAGUUCCUUUUGUAGAAGGUGAUAGGC
apparent Kd [3]: 124 nM
apparent Kd [4]: 170 nM

UUACGGAUAGAGGAUAUAUUAAGGAAAGUUUCGAUAGAAGGCUAGACAUGAGGAUCACCCAUGUAUAUUGGGAU
apparent Kd [3]: 131 nM
apparent Kd [4]: 151 nM

CUGGAUAGAGGAUAUUGUGCUGCUGACAUGAGGAUCACCCAUGUAUGUUAACUCGGCCGUCGAGAAGGCUAACAGG
apparent Kd [3]: 24.7 nM
apparent Kd [4]: 15.3 nM

GGACCGAGUGUGAGGAUAUGCUGGUCCUUGGAUCAGCAGAAGGCACAUGAGGAUCACCCAUGUGGUGUCGGUCC
apparent Kd [3]: 573 nM
apparent Kd [4]: 203 nM

GUCAAGUGAGGAUAUGAUUGUACAACAGACUAGCGUCUGCAUCAGAAGGCACAUGAGGAUCACCCAUGUUUGUC
apparent Kd [3]: 19.6 nM
apparent Kd [4]: 16.2 nM

AAGCUCGUGUGAGGAUAUGCCGCCGUUUCGGCUGCAGAAGGUGCUACGUUACAUGAGGAUCACCCAUGUCUCUGUUGUUUCGUG
apparent Kd [1]: 23 nM
apparent Kd [2]: 22.3 nM

CAGUACUGAGGAUAUACAUGAGGAUCACCCAUGUAUCCAAGCUAGGAAACUAGCAAAUGUAGAAGGCAGUACUG
apparent Kd [3]: 34.1 nM
apparent Kd [4]: 519 nM

GGAAAGUCAGGAUAUGGAUAAUAAAUACAAAUAGAAACAAACCAGAAGGGACAUGAGGAUCACCCAUGUAAACA
apparent Kd [3]: 24.1 nM
apparent Kd [4]: 23.1 nM

AUGGAUAUCACAGGAUAUGCUAUGGAUACCAUAGCAGAAGGGUGAUCCAUCCUAUGGCUGCACAUGAGGAUCACCCAUGUGUCC
apparent Kd [1]: 107 nM
apparent Kd [2]: 11.1 nM

CCCUCAACAUGAGGAUCACCCAUGUAGGAUAUCGCUAUUGUAAUCAUGAAACAUGAUUACAAUAGCGAGAAGGACAUAUGACCC
apparent Kd [3]: 21.5 nM
apparent Kd [4]: 99.6 nM

UGAGCCUCGUGAGGAUAUACAUGAGGAUCACCCAUGUAAUAAAGUGAACGGAGGUAACUCCGAAUGUAGAAGGCACGAGGCUCA
apparent Kd [3]: 38 nM
apparent Kd [4]: 306 nM

GUCGUGAGACAGGAUAUCCAAUCUAAACACGAGGGAGAAGGGUCUACAUGAGGAUCACCCAUGUGGUCUCAAAA
apparent Kd [3]: 17.6 nM
apparent Kd [4]: 21.7 nM

AAGUUGUCAGGAUAUCGUUAAUUUAGUUGUUUGUAUUAGUUCGAGAAGGGACAUGAGGAUCACCCAUGUUUGAA
apparent Kd [3]: 32.5 nM
apparent Kd [4]: 40.5 nM

GGGUCCGCUCGAGGAUAUAGCUGCAUGUAGUGUCCUGAGGCACAUGAGGAUCACCCAUGUGUAGGCUAGAAGGCGACGGACACU
apparent Kd [3]: 50 nM
apparent Kd [4]: 114 nM

GAAUUAUUACAGAAGGUGUUUUACAUGAGGAUCACCCAUGUUUUAUUGUUUAAAUUUGUUAUUUACAAGGAUAUGUUCUAUUCU
apparent Kd [1]: 27 nM
apparent Kd [2]: 21.9 nM

CGUCGCUGUCGAGAGGAUAUGCGGUGAUGGACAUGAGGAUCACCCAUGUUAGCGAUAGUAUCACGGUAGAAGGCUCUUACGACUG
apparent Kd [1]: 32.9 nM
apparent Kd [2]: 25.3 nM

GGGCCCGGAGGAUAUACAAUGGGCCCGGGAAACCGGGUUUUACAUGAGGAUCACCCAUGUAGAAGGCCGGGUUU
apparent Kd [3]: 14.5 nM
apparent Kd [4]: 15.4 nM

UGCAUGGUAGGAUAUACGGAACAUUAGGGUUUGUUGUGUGGACAUGAGGAUCACCCAUGUAGAAGGGCCGUGCU
apparent Kd [3]: 45.5 nM
apparent Kd [4]: 78.6 nM

GGAUAGGACAGAGGAUAUACGUGCUAGAGAUACUAGGAAAAUUUCCUCACAUGAGGAUCACCCAUGUAGAAGGCUGUCCUAUCG
apparent Kd [3]: 305 nM
apparent Kd [4]: 51.7 nM

CAGUACUGAGGAUAUACAUGAGGAUCACCCAUGUGUUCCAGCUAGGAAACUAGCAAAAGUAGAAGGCUGUACUG
apparent Kd [3]: 16.9 nM
apparent Kd [4]: 172 nM

AAAAGCAUCCAGUAUCAAAAUACAUGAGGAUCACCCAUGUAGCAGGAUAUCAACGUUCCCGACGGUGAGAAGGGCUAUAUGUUG
apparent Kd [3]: 7.47 nM
apparent Kd [4]: 9.26 nM

CGGGCGGGAGGAUAUGCGUGGUUUGUUCUCGUUUGGUGUCUACAUGAGGAUCACCCAUGUAGAAGGCUUGUUUG
apparent Kd [3]: 13.6 nM
apparent Kd [4]: 15.8 nM

GCCAUCGCAUGAGGAUAUGCUCCCGUUUCGGGAGCAGAAGGCAUGUCAUAAGACAUGAGGAUCACCCAUGUAGCUAAGAUGGCA
apparent Kd [1]: 310 nM
apparent Kd [2]: 12.1 nM

UGUCGGAGCAGAGGAUAUUACAUGAGGAUCACCCAUGUUUGAACCAAUAGCUGGAAACAGCAAUGUAAGAAGGCUGCUCCGACA
apparent Kd [3]: 91.2 nM
apparent Kd [4]: 242 nM

CCUCAGUCAGGAUAUAUCGCACCCAUGAAGUACAUAGGUUCAUAGAAGGGACAUGAGGAUCACCCAUGUCUAGA
apparent Kd [3]: 22 nM
apparent Kd [4]: 57 nM

CCAUAAUUGAUCCAUUUUUACAACAUGAGGAUCACCCAUGUGCAGGAUAUCGUGAAAGUUAAAUACGAGAAGGGCAAGAACUGC
apparent Kd [3]: 272 nM
apparent Kd [4]: 229 nM

GGAUGAUAGACAGGAUAUUGAUUGUAAUUAUGUCAAGAAGGGUCUUUGAUUUAAACGACCAGUUACAUGAGGAUCACCCAUGUU
apparent Kd [1]: 30.7 nM
apparent Kd [2]: 21 nM

GCGUAAGAACAGAAGGGUAGACAUGAGGAUCACCCAUGUAAACAUGGAUGCAGGAUAUGUUAUAAUUGAGAUUCAUAAAUUCGC
apparent Kd [1]: 130 nM
apparent Kd [2]: 106 nM

CAUUAAUAGUAGAAGGGUCAAGUUUUGGGUAGGGCAGGAUAUACGAACAAGAAACAUGAGGAUCACCCAUGUGUCCAUGUCAUG
apparent Kd [3]: 33.9 nM
apparent Kd [4]: 29.6 nM

GCGGGCAGCACAGGAUAUGUGACGUACAUGAGGAUCACCCAUGUGCGAAUGGCAGAAGGGUGAGGCCUCGGUGACCGAUUUCCG
apparent Kd [1]: 16 nM
apparent Kd [2]: 5.59 nM

AAGAAAGUAUUGCGAGGGUAGGAGCAGGAUAUCCCAUUGGCCCUCACAUGAGGAUCACCCAUGUGGGAGAAGGGCUAUUACGUU
apparent Kd [3]: 6.51 nM
apparent Kd [4]: 13.2 nM

AUAUGAUAGAUAGGAUAUACAUUGGAUUUAAAAGUAGAAGGAUCAAGUGGGAAUUAUACAUGAGGAUCACCCAUGUUUUUGGAU
apparent Kd [1]: 59 nM
apparent Kd [2]: 46.7 nM

AUCAGCUCGUCAGGAUAUACAUCACUGCUUCGGCAGUGUAUCUUAACAACAUGAGGAUCACCCAUGUAGAAGGGACGAGCUGAU
apparent Kd [3]: 17.6 nM
apparent Kd [4]: 24.5 nM

CUUUUGUGAGGAUAUCAGUAGUAAAUAAAUAAAAUUACUAUUGAGAAGGCACAUGAGGAUCACCCAUGUUCCUC
apparent Kd [3]: 34.7 nM
apparent Kd [4]: 184 nM

GGAUGUAAGGAGAAGGGCUACUGGUUGAAACCUGCGGCCUCUGGAACAUGAGGAUCACCCAUGUAGCAGGAUAUCCUUGCGUGA
apparent Kd [3]: 129 nM
apparent Kd [4]: 46.3 nM

— the EternaBench riboswitch data
